Our source for the IC50 and inhibition values is ChEMBL document CHEMBL2321664, “L-Aminoacyl-triazine derivatives are isoform-selective PI3Kβ inhibitors that target non-conserved Asp862 of PI3Kβ” (ACS Med Chem Lett, 2013).

The target in experiment [1] is Phosphatidylinositol 4,5-bisphosphate 3-kinase catalytic subunit alpha isoform (Homo sapiens, UniProt P42336). In words: Inhibition of PI3K-alpha (unknown origin) assessed as decrease in ATP consumption using phosphatidylinositol bisphosphate and 10 uM ATP as substrate measured after 60 mins by luminescence assay.
The target in experiment [2] is T1, Phosphatidylinositol 4,5-bisphosphate 3-kinase catalytic subunit beta isoform (Homo sapiens, UniProt P42338). The experiment can be described thus: Inhibition of PI3K-beta (unknown origin) assessed as decrease in ATP consumption using phosphatidylinositol bisphosphate and 10 uM ATP as substrate measured after 60 mins by luminescence assay.
Experiment [3] addresses T2, Phosphatidylinositol 4,5-bisphosphate 3-kinase catalytic subunit delta isoform (Homo sapiens, UniProt O00329).
T2 sequence (O00329 whole entry): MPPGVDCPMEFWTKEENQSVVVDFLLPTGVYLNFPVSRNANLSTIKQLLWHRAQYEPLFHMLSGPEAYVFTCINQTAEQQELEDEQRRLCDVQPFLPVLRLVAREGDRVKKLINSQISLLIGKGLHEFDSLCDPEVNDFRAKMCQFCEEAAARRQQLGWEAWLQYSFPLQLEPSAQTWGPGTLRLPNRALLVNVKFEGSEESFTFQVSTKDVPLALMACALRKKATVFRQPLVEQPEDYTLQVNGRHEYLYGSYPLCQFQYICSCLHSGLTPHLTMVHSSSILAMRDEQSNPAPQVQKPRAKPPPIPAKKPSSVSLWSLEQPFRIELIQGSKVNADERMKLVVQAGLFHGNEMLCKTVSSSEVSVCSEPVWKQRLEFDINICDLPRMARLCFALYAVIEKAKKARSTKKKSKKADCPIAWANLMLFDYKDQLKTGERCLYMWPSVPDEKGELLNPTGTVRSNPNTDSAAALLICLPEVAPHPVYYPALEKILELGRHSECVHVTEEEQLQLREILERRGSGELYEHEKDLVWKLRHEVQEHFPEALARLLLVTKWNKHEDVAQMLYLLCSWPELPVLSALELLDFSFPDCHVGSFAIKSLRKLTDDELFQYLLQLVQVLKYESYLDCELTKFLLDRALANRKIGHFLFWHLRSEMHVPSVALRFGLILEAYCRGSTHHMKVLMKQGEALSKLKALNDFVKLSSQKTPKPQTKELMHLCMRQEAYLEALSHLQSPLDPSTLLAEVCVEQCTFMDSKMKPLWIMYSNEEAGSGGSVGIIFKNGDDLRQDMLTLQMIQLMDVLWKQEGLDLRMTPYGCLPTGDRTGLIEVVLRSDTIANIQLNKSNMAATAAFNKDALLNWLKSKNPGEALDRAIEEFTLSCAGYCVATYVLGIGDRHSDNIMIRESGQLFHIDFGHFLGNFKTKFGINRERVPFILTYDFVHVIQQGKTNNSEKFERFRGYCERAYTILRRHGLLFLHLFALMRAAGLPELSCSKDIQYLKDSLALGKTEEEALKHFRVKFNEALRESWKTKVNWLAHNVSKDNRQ
In words: Inhibition of PI3K-delta (unknown origin) assessed as decrease in ATP consumption using phosphatidylinositol bisphosphate and 10 uM ATP as substrate measured after 60 mins by luminescence assay.

Experiment [4] addresses Phosphatidylinositol 4,5-bisphosphate 3-kinase catalytic subunit gamma isoform (Homo sapiens, UniProt P48736). In words: Inhibition of PI3K-gamma (unknown origin) assessed as decrease in ATP consumption using phosphatidylinositol bisphosphate and 10 uM ATP as substrate measured after 60 mins by luminescence assay.
The target in experiment [5] is Phosphatidylinositol 4,5-bisphosphate 3-kinase catalytic subunit beta isoform (Homo sapiens, UniProt P42338, D862Q). In words: Inhibition of recombinant PI3K-beta D862Q mutant (unknown origin) expressed in baculovirus infected Sf21 cells assessed as decrease in ATP consumption using phosphatidylinositol bisphosphate and 100 uM ATP as substrate measured after 60 mins by luminescence assay. A digest of the protocol:
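Kinase-Glo luminescent read-out of kinase activity with 100 μM ATP. Run alongside the wild-type PI3Kβ enzyme and the wild-type and reciprocal-mutant PI3Kα enzymes. IC50 values are means of at least two duplicate experiments.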

In experiment [6] the target is T1, Phosphatidylinositol 4,5-bisphosphate 3-kinase catalytic subunit beta isoform. The experiment can be described thus: Inhibition of wild type PI3K-beta (unknown origin) assessed as decrease in ATP consumption using phosphatidylinositol bisphosphate and 100 uM ATP as substrate measured after 60 mins by luminescence assay. A digest of the protocol: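 Kinase-Glo read-out with 100 μM ATP, run alongside the D862Q mutant and the wild-type and reciprocal-mutant PI3Kα forms. IC50 is the mean of at least two duplicate experiments.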

In experiment [7] the target is RAC-alpha serine/threonine-protein kinase (Homo sapiens, UniProt P31749). In words: Inhibition of IGF-1 induced Akt phosphorylation in PTEN-deficient human MDA-MB-468 cells pretreated for 2 hrs before IGF1 induction measured after 15 mins by Western blot analysis. The class given is cell-based. On the technique in general: In western blotting, separated proteins are transferred to a membrane and probed.
RAC-alpha serine/threonine-protein kinase, sequence (P31749 whole entry): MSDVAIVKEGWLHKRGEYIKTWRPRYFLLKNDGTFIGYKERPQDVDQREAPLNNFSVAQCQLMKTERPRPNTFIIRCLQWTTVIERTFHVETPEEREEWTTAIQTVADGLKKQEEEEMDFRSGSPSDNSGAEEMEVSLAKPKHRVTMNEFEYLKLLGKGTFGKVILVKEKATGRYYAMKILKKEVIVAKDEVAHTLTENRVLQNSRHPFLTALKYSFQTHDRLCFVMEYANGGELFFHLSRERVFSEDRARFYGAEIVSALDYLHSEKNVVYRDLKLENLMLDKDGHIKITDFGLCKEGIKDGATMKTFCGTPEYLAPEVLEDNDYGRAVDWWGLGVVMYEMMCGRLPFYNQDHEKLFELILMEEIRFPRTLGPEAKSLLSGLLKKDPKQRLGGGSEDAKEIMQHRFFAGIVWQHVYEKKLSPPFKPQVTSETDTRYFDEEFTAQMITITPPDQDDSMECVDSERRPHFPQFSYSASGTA

Phosphatidylinositol 4,5-bisphosphate 3-kinase catalytic subunit gamma isoform, sequence (P48736 whole entry, canonical isoform): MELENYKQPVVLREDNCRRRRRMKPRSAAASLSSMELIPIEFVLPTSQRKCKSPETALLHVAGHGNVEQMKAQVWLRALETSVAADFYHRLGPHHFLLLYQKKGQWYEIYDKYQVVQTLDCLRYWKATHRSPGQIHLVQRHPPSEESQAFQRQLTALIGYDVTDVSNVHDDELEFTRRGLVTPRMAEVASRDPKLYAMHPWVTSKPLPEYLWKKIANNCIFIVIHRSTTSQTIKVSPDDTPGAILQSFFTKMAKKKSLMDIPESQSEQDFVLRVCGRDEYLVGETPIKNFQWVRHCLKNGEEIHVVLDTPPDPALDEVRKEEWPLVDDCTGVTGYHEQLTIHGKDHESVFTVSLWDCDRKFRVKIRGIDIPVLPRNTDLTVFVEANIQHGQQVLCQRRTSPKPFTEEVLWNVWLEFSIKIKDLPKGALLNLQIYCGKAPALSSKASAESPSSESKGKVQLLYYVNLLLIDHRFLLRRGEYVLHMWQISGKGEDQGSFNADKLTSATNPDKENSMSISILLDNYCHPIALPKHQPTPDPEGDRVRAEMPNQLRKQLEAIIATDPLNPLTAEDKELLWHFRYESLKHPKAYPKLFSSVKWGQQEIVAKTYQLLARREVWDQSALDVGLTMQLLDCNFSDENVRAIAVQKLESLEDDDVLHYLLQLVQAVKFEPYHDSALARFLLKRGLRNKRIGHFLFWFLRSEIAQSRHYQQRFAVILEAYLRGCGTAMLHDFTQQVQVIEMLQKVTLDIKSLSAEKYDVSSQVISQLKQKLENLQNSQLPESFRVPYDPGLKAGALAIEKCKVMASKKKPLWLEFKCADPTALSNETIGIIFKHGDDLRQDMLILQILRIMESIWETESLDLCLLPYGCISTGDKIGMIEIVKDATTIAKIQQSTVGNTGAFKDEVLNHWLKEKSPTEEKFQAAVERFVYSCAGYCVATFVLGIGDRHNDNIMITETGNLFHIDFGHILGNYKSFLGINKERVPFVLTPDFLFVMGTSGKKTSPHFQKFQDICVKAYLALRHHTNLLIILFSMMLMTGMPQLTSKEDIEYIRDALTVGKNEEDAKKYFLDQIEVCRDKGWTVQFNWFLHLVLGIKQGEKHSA
T1 sequence (P42338 whole entry, canonical isoform): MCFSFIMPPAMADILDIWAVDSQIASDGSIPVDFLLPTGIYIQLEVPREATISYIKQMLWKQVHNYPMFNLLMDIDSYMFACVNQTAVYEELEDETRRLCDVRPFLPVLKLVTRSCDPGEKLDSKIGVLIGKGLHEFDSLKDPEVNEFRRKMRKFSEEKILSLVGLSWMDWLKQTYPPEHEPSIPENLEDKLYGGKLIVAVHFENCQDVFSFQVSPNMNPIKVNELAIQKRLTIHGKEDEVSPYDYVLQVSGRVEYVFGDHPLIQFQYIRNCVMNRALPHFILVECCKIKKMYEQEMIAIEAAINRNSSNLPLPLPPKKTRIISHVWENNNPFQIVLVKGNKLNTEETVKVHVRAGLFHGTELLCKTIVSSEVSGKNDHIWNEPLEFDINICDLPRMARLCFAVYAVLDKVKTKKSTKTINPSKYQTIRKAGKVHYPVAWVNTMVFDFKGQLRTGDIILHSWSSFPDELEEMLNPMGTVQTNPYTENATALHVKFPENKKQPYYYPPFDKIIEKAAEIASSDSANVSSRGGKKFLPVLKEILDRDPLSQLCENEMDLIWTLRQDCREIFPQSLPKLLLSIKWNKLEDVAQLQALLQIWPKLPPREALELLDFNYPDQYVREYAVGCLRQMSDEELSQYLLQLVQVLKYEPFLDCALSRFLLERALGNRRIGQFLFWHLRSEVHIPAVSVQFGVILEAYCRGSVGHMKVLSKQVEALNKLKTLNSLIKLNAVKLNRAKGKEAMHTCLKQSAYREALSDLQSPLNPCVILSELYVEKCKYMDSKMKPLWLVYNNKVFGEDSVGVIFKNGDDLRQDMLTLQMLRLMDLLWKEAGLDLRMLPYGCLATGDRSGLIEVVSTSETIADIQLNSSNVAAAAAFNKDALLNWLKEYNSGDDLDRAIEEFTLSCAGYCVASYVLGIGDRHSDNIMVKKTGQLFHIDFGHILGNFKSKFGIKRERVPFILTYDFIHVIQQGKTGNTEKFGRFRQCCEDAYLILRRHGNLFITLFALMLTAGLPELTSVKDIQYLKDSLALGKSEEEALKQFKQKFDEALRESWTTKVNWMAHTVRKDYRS
Phosphatidylinositol 4,5-bisphosphate 3-kinase catalytic subunit beta isoform (Homo sapiens, UniProt P42338, D862Q), sequence (P42338 whole entry D862Q, canonical isoform): as the sequence (P42338 whole entry, canonical isoform) above, with D862Q counted along it
Phosphatidylinositol 4,5-bisphosphate 3-kinase catalytic subunit alpha isoform, sequence (P42336 whole entry, canonical isoform): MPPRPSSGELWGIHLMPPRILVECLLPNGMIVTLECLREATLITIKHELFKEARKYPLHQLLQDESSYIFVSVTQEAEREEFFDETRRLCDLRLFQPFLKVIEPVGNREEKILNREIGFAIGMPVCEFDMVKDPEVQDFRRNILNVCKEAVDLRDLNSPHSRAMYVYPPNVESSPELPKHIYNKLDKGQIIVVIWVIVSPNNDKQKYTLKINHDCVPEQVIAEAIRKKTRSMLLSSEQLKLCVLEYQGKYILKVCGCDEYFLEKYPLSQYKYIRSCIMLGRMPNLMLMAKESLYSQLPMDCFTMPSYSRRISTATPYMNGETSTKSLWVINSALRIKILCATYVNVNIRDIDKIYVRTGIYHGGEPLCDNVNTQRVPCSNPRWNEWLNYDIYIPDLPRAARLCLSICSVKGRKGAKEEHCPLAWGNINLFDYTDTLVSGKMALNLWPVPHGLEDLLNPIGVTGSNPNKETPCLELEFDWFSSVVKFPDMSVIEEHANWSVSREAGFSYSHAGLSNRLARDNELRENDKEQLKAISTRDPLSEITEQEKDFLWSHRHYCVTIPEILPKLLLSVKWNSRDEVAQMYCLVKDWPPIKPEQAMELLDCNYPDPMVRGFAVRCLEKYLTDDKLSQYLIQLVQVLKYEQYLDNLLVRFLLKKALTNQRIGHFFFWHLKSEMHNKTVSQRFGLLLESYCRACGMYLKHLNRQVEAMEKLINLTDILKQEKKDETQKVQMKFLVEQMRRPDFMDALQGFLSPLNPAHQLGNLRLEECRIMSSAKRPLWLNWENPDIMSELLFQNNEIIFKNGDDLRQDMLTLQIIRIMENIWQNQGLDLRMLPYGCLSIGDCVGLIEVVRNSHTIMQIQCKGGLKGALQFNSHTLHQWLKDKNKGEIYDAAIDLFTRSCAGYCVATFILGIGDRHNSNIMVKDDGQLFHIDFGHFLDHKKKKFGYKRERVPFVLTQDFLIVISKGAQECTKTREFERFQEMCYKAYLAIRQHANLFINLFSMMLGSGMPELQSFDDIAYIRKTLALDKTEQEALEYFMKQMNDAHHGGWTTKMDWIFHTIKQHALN

Turning to `CN(C)CC(=O)N1CCN(c2nc(N3CCOCC3)nc(-n3c(C(F)F)nc4ccccc43)n2)CC1`, the IC50 in experiment [1] was 1600 nM; in experiment [2] it was 2400 nM; in experiment [3] it was 330 nM; in experiment [4] it was above 10000 nM.

On to `CC(=O)NCC(=O)N1CCN(c2nc(N3CCOCC3)nc(-n3c(C(F)F)nc4ccccc43)n2)CC1`, for which the IC50 in experiment [1] is 42 nM; in experiment [2] it was 54 nM; in experiment [3], 26 nM; in experiment [4] it was 380 nM.

As for `NCCC(=O)N1CCN(c2nc(N3CCOCC3)nc(-n3c(C(F)F)nc4ccccc43)n2)CC1`, the IC50 was found to be 720 nM in experiment [1], 98 nM in experiment [2], 58 nM in experiment [3] and 3900 nM in experiment [4].

`C[C@@H](N)C(=O)N1CCN(c2nc(N3CCOCC3)nc(-n3c(C(F)F)nc4ccccc43)n2)CC1`: the IC50 turned out to be 1000 nM in experiment [2], 70 nM in experiment [3] and 2000 nM in experiment [4].

With `N[C@@H](Cc1ccc(O)cc1)C(=O)N1CCN(c2nc(N3CCOCC3)nc(-n3c(C(F)F)nc4ccccc43)n2)CC1`, the IC50 was 3300 nM in experiment [1], 220 nM in experiment [2], 1200 nM in experiment [3] and above 10000 nM in experiment [4].

As for `C[C@H](N)C(=O)N1CCN(c2nc(N3CCOCC3)nc(-n3c(C(F)F)nc4ccccc43)n2)CC1`, the half-maximal inhibitory concentration (IC50) was found to be 31 nM in experiment [2], 490 nM in experiment [3], 890 nM in experiment [5] and 62 nM in experiment [6].

Turning to `CN[C@@H](C)C(=O)N1CCN(c2nc(N3CCOCC3)nc(-n3c(C(F)F)nc4ccccc43)n2)CC1`, the IC50 in experiment [1] was determined as 1500 nM; in experiment [2] it was 260 nM; in experiment [3], 290 nM; in experiment [4] it was 8000 nM.

Regarding `N[C@H](Cc1ccccc1)C(=O)N1CCN(c2nc(N3CCOCC3)nc(-n3c(C(F)F)nc4ccccc43)n2)CC1`, the concentration for half-maximal inhibition (IC50) is above 10000 nM in experiment [2], 3600 nM in experiment [3] and above 10000 nM in experiment [4].

In the case of `CC[C@H](C)[C@H](N)C(=O)N1CCN(c2nc(N3CCOCC3)nc(-n3c(C(F)F)nc4ccccc43)n2)CC1`, the half-inhibitory concentration (IC50) in experiment [2] was 67 nM; in experiment [3] it was 1000 nM; in experiment [5], 1400 nM; in experiment [6] it was 140 nM; in experiment [4], above 10000 nM.

For the compound `N[C@@H](Cc1ccccc1)C(=O)N1CCN(c2nc(N3CCOCC3)nc(-n3c(C(F)F)nc4ccccc43)n2)CC1`, the IC50 in experiment [7] was below 10 nM; in experiment [2], 63 nM; in experiment [3], 2200 nM; in experiment [5], 6000 nM; in experiment [6] it was 74 nM. In experiment [7], the inhibition result is “Dose-dependent effect”.

Take `O=C([C@@H]1CCCN1)N1CCN(c2nc(N3CCOCC3)nc(-n3c(C(F)F)nc4ccccc43)n2)CC1`: the IC50 in experiment [1] is 2200 nM; in experiment [2], 26 nM; in experiment [3] it was 390 nM; in experiment [4], above 10000 nM.

Turning to `NCCCC[C@H](N)C(=O)N1CCN(c2nc(N3CCOCC3)nc(-n3c(C(F)F)nc4ccccc43)n2)CC1`, the IC50 was 2300 nM in experiment [1], 50 nM in experiment [2], 670 nM in experiment [3] and above 10000 nM in experiment [4].

As for `NCC(=O)N1CCN(c2nc(N3CCOCC3)nc(-n3c(C(F)F)nc4ccccc43)n2)CC1`, the IC50 in experiment [1] stood at 1500 nM; in experiment [2] it was 35 nM; in experiment [3] it was 110 nM; in experiment [4], 9900 nM.

For orientation: IC50 means the concentration needed to halve the response being measured.
